Publication PMC2788666 (Journal of medicinal chemistry, 2009)
Entries after “also recorded” stand apart in the source; their conditions may differ. Like-named read-outs stand apart in the source and are kept apart here.

Experiments:
κ opioid receptor [1] = target: T1, κ opioid receptor (Homo sapiens, UniProt P41145); test: Opioid binding to κ receptor, [3H]U69,593, CHO membranes; conditions: for times less active than unsubstituted C10 bivalent ligand 10 at the κ receptor: binding affinity versus 10; for Selectivity μ/δ/κ: ratio of Ki values, κ = 1
Outline: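 Membranes from CHO cells stably expressing human κ opioid receptor were incubated 60 min at 25 °C in 50 mM Tris-HCl pH 7.5 with 1 nM (final) [3H]U69,593. […] Samples were filtered on glass-fibre filters presoaked ≥30 min in 0.1% polyethylenimine, washed three times with cold Tris buffer, and counted by scintillation. IC50 came from a log-probit least-squares fit, Ki from IC50/(1+S), and ratios from Ki values.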

μ opioid receptor [2] = target: T2, μ opioid receptor (Homo sapiens, UniProt P35372); test: [35S]GTPγS binding mediated by the μ opioid receptor, agonist effects; type: biochemical; conditions: for Functional Activity at μ opioid receptor: [35S]GTPγS binding; for Emax (% stimulation) ± S.E.M., Mu Agonist Effects: CHO cells expressing μ opioid receptor
κ opioid receptor [3] = target: T1, κ opioid receptor; test: [35S]GTPγS binding mediated by the kappa opioid receptor, agonist effects; type: biochemical; conditions: for Functional activity at κ opioid receptor: [35S]GTPγS binding
Outline: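 CHO cells expressing κ opioid receptor were incubated with test compound at 12 concentrations, and agonist-stimulated [35S]GTPγS binding was measured. EC50 and maximal stimulation (% stimulation) are reported with S.E.M.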

κ opioid receptor [4] = target: T1, κ opioid receptor; test: [35S]GTPγS binding mediated by the kappa opioid receptor, antagonist effects; type: biochemical; conditions: for IC50 (nM) ± S.E.M., Kappa Antagonist Effects: binding stimulated with 100 nM U50,488; for Imax (% inhibition) ± S.E.M., Kappa Antagonist Effects: binding stimulated with 100 nM U50,488, set at 100% control
Outline: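 Antagonist mode in CHO cells expressing κ opioid receptor: [35S]GTPγS binding was stimulated with 100 nM U50,488, taken as 100% control binding. Inhibition of this stimulated binding by test compound was measured, and IC50 and maximal inhibition (% inhibition) are reported with S.E.M.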

μ opioid receptor [5] = target: T2, μ opioid receptor; test: [35S]GTPγS binding mediated by the μ opioid receptor, antagonist effects; type: biochemical; conditions: binding stimulated with 200 nM DAMGO; for Imax (% inhibition) ± S.E.M., Mu Antagonist Effects: set at 100% control
κ opioid receptor [6] = target: T1, κ opioid receptor; conditions: ratio of Ki values, κ = 1; ref [2]; cited from earlier work
[7] = pH 7.4; ref [8]; cited from earlier work

T1 sequence (P41145 whole entry): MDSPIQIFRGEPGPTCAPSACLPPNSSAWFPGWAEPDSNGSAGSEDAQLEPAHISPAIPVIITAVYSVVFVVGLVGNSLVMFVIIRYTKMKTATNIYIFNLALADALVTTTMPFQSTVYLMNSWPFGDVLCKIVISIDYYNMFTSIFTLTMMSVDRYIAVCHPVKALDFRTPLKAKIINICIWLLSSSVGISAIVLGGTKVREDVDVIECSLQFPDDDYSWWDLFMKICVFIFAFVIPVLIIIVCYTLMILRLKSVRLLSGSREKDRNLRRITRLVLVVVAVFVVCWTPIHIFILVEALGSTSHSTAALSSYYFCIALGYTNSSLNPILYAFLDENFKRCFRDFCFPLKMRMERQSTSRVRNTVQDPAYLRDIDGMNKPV
T2 sequence (P35372 whole entry): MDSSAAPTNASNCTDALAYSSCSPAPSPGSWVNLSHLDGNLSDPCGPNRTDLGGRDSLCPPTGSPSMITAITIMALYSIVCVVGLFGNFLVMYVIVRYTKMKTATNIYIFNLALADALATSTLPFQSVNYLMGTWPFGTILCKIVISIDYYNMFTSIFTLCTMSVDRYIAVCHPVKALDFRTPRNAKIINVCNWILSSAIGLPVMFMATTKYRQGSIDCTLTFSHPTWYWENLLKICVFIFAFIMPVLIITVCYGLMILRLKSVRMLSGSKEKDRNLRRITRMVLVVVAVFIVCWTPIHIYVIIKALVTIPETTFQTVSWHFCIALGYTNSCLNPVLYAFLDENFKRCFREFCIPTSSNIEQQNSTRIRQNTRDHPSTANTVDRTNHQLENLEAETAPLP

Row | SMILES | times less active than unsubstituted C10 bivalent ligand 10 at the κ receptor (κ opioid receptor [1]) | Functional Activity at μ opioid receptor (μ opioid receptor [2]) | Functional activity at κ opioid receptor (κ opioid receptor [3]) | IC50 (nM) ± S.E.M., Kappa Antagonist Effects (κ opioid receptor [4]) | Imax (% inhibition) ± S.E.M., Kappa Antagonist Effects (κ opioid receptor [4]) | Selectivity μ/δ/κ (κ opioid receptor [1]) | Emax (% stimulation) ± S.E.M., Mu Agonist Effects (μ opioid receptor [2]) | Imax (% inhibition) ± S.E.M., Mu Antagonist Effects (μ opioid receptor [5]) | Emax (% stimulation) ± S.E.M., Kappa Agonist Effects (κ opioid receptor [3]; CHO cells expressing κ opioid receptor) | IC50 (nM) ± S.E.M., Mu Antagonist Effects (μ opioid receptor [5]) | Selectivity μ/δ/κ (κ opioid receptor [6]) | times more stable than mono phenyl succinate [7]
1 | CC(CCCCCCC(C)C(=O)Oc1ccc2c(c1)[C@@]13CCCC[C@H]1[C@@H](C2)N(CC1CCC1)CC3)C(=O)Oc1ccc2c(c1)[C@@]13CCCC[C@H]1[C@@H](C2)N(CC1CCC1)CC3 (stereo partly drawn) [4a, Bis((−)-N-cyclobutylmethylmorphinan-3-yl) 2,9-dimethyldecanedioate] | approximately 10 times | Partial Agonist | partial agonists; also recorded: κ agonists; also recorded: Agonist | No inhibition | No inhibition | – | – | – | – | – | – | –
2 | CC(C)(CCCCCCC(C)(C)C(=O)Oc1ccc2c(c1)[C@@]13CCCC[C@H]1[C@@H](C2)N(CC1CCC1)CC3)C(=O)Oc1ccc2c(c1)[C@@]13CCCC[C@H]1[C@@H](C2)N(CC1CCC1)CC3 [4b, Bis((−)-N-cyclobutylmethylmorphinan-3-yl) 2,2,9,9-tetramethyldecanedioate] | approximately 10 times | Partial Agonist | partial agonists; also recorded: κ agonists; also recorded: Agonist | No inhibition | No inhibition | 1/32/1 | – | – | – | – | – | –
3 | CC(CCCCCCC(C)C(=O)Oc1ccc2c(c1)[C@@]13CCCC[C@H]1[C@@H](C2)N(CC1CCC1)CC3)C(=O)O (stereo partly drawn) [7a, 2,9-Dimethyldecanedioic acid 10-((−)-N-cyclobutylmethylmorphinan-3-yl) ester] | – | Partial Agonist | κ agonists; also recorded: Agonist | No inhibition | No inhibition | 1/48/1 | – | – | – | – | – | –
4 | CC(C)(CCCCCCC(C)(C)C(=O)Oc1ccc2c(c1)[C@@]13CCCC[C@H]1[C@@H](C2)N(CC1CCC1)CC3)C(=O)O [7b, 2,2,9,9-Tetramethyldecanedioic acid 10-((−)-N-cyclobutylmethylmorphinan-3-yl) ester] | – | – | – | – | – | 3/22/1 | – | – | – | – | – | –
5 | Oc1ccc2c(c1)[C@@]13CCCC[C@H]1[C@@H](C2)N(CC1CCC1)CC3 [Butorphan, butorphan] | – | Partial Agonist | Agonist | – | – | – | 50 ± 2.5 % stimulation | 50 ± 2.6 % inhibition | 80 ± 6.8 % stimulation | – | – | –
6 | O=C(O)CCCCCCCCC(=O)Oc1ccc2c(c1)[C@@]13CCCC[C@H]1[C@@H](C2)N(CC1CCC1)CC3 [compound 9, reference compound] | – | full μ agonist | κ agonists; also recorded: full agonist | No inhibition | No inhibition | – | – | No inhibition | – | No inhibition | – | –
7 | O=C(CCCCCCCCC(=O)Oc1ccc2c(c1)[C@@]13CCCC[C@H]1[C@@H](C2)N(CC1CCC1)CC3)Oc1ccc2c(c1)[C@@]13CCCC[C@H]1[C@@H](C2)N(CC1CCC1)CC3 [compound 10, reference compound] | – | Partial Agonist | Agonist | No inhibition | No inhibition | – | 51 ± 6.5 % stimulation | – | – | – | 2/90/1 | –
8 | C=CCN1CC[C@]23c4c5ccc(OC(=O)CCCCCCCCC(=O)Oc6ccc7c(c6)[C@@]68CCCC[C@H]6C(C7)N(CC6CCC6)CC8)c4O[C@H]2CCC[C@H]3[C@H]1C5 [compound 11, reference compound] | – | Partial Agonist | κ agonists; also recorded: Agonist | No inhibition | No inhibition | – | – | – | – | – | – | –
9 | CC(CC(=O)Oc1ccccc1)C(=O)O (stereo not drawn) [mono phenyl ester of 2-methylsuccinic acid] | – | – | – | – | – | – | – | – | – | – | – | 43 times
